Values after ≈ are worked out from the molar mass of the structure shown.
Columns and labels:
Staphylococcus aureus [1] = test: Minimum inhibitory concentration against Staphylococcus aureus A6 (inoculum, 10e5 cfu per spot); type: functional
Procedure, shortened: (§1)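 MIC in µg/mL, determined in Jewell and Permain growth medium with spot inoculation at 10^5 cfu per spot.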

Staphylococcus aureus [2] = test: Minimum inhibitory concentration against Staphylococcus aureus A4 (inoculum, 10e5 cfu per spot); type: functional; procedure, shortened: as §1
Streptococcus pyogenes = test: Minimum inhibitory concentration against Streptococcus pyogenes (inoculum, 10e5 cfu per spot) A1; type: functional; procedure, shortened: as §1
Serratia marcescens = test: Minimum inhibitory concentration against Serratia marcescens A16 (inoculum, 10e5 cfu per spot); type: functional; procedure, shortened: as §1
Escherichia coli [3] = test: Minimum inhibitory concentration against Escherichia coli TEM X3 (inoculum, 10e4 cfu per spot)(TEM I type lactamase producer)
Enterobacter cloacae [4] = test: Minimum inhibitory concentration against Enterobacter cloacae A13 (inoculum, 10e5 cfu per spot); type: functional; procedure, shortened: as §1
Enterobacter cloacae [5] = test: Minimum inhibitory concentration against Enterobacter cloacae P99 (inoculum, 10e4 cfu per spot)(type I lactamase producer); type: functional
Procedure, shortened: (§2)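 MIC in µg/mL, determined in Jewell and Permain growth medium with spot inoculation at 10^4 cfu per spot. P99 is described as a constitutive type I lactamase producer.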

Escherichia coli [6] = test: Minimum inhibitory concentration against Escherichia coli DCO (inoculum, 10e4 cfu per spot); type: functional; procedure, shortened: as §2
Proteus mirabilis = test: Minimum inhibitory concentration against Proteus mirabilis A18 (inoculum, 10e5 cfu per spot); type: functional; procedure, shortened: as §1
Escherichia coli [7] = test: Minimum inhibitory concentration against Escherichia coli DC2 (inoculum, 10e4 cfu per spot); type: functional; procedure, shortened: as §2
Pseudomonas aeruginosa = test: Minimum inhibitory concentration against Pseudomonas aeruginosa A21 (inoculum, 10e5 cfu per spot); type: functional; procedure, shortened: as §1
Klebsiella pneumoniae = test: Minimum inhibitory concentration against Klebsiella pneumoniae A24 (inoculum, 10e5 cfu per spot); type: functional; procedure, shortened: as §1
Escherichia coli [8] = test: Minimum inhibitory concentration against Escherichia coli X4 (inoculum, 10e4 cfu per spot)
Klebsiella aerogenes [9] = test: Minimum inhibitory concentration against Klebsiella aerogenes X6 (inoculum, 10e4 cfu per spot); type: functional; procedure, shortened: as §2
Escherichia coli [10] = test: Minimum inhibitory concentration against Escherichia coli A8 (inoculum, 10e5 cfu per spot); type: functional; procedure, shortened: as §1
Klebsiella aerogenes [11] = test: Minimum inhibitory concentration against Klebsiella aerogenes X5L (inoculum, 10e4 cfu per spot); type: functional; procedure, shortened: as §2
Proteus vulgaris = test: Minimum inhibitory concentration against Proteus vulgaris Pv9 (inoculum, 10e5 cfu per spot)
Enterobacter cloacae [12] = test: Minimum inhibitory concentration against Enterobacter cloacae P99 (inoculum, 10e4 cfu per spot); type: functional; procedure, shortened: as §2

| MIC (Staphylococcus aureus [1]) [µg/mL] | MIC (Staphylococcus aureus [2]) [µg/mL] | MIC (Streptococcus pyogenes) [µg/mL] | MIC (Serratia marcescens) [µg/mL] | MIC (Escherichia coli [3]) [µg/mL] | MIC (Enterobacter cloacae [4]) [µg/mL] | MIC (Enterobacter cloacae [5]) [µg/mL] | MIC (Escherichia coli [6]) [µg/mL] | MIC (Proteus mirabilis) [µg/mL] | MIC (Escherichia coli [7]) [µg/mL] | MIC (Pseudomonas aeruginosa) [µg/mL] | MIC (Klebsiella pneumoniae) [µg/mL] | MIC (Escherichia coli [8]) [µg/mL] | MIC (Klebsiella aerogenes [9]) [µg/mL] | MIC (Escherichia coli [10]) [µg/mL] | MIC (Klebsiella aerogenes [11]) [µg/mL] | MIC (Proteus vulgaris) [µg/mL] | MIC (Enterobacter cloacae [12]) [µg/mL] | SMILES |
| --- | --- | --- | --- | --- | --- | --- | --- | --- | --- | --- | --- | --- | --- | --- | --- | --- | --- | --- |
| > 256 | > 256 | 32 (≈ 63.2 µM) | 256 (≈ 505 µM) | 32 (≈ 63.2 µM) | 64 (≈ 126 µM) | 64 (≈ 126 µM) | 32 (≈ 63.2 µM) | 256 (≈ 505 µM) | 2 (≈ 3.95 µM) | > 256 | 64 (≈ 126 µM) | 32 (≈ 63.2 µM) | 64 (≈ 126 µM) | 32 (≈ 63.2 µM) | 64 (≈ 126 µM) | > 256 | 32 (≈ 63.2 µM) | CC(=O)OCC1=C(C(=O)OC(c2ccccc2)c2ccccc2)N2C(=O)[C@@H](NC3=NCCN3)C2SC1 (stereo partly specified) |
| 256 (≈ 575 µM) | 256 (≈ 575 µM) | 8 (≈ 18 µM) | > 256 | 32 (≈ 71.8 µM) | 32 (≈ 71.8 µM) | > 256 | 4 (≈ 8.98 µM) | 16 (≈ 35.9 µM) | 0.5 (≈ 1.12 µM) | > 256 | 32 (≈ 71.8 µM) | 2 (≈ 4.49 µM) | 8 (≈ 18 µM) | 8 (≈ 18 µM) | > 256 | > 256 | 2 (≈ 4.49 µM) | CC(=O)OCC1=C(C(=O)OC(C)(C)C)N2C(=O)[C@@H](Nc3nc4cc[nH]cc-4n3)C2SC1 (stereo partly specified) |
| 2 (≈ 3.49 µM) | 16 (≈ 27.9 µM) | 2 (≈ 3.49 µM) | 256 (≈ 447 µM) | 4 (≈ 6.99 µM) | > 256 | 256 (≈ 447 µM) | 1 (≈ 1.75 µM) | 16 (≈ 27.9 µM) | 0.12 (≈ 0.21 µM) | > 256 | 64 (≈ 112 µM) | 1 (≈ 1.75 µM) | 4 (≈ 6.99 µM) | 4 (≈ 6.99 µM) | 256 (≈ 447 µM) | > 256 | 4 (≈ 6.99 µM) | CC(=O)OCC1=C(C(=O)OC(c2ccccc2)c2ccccc2)N2C(=O)[C@@H](Nc3nc4cc(F)ccc4[nH]3)C2SC1 (stereo partly specified) |
| 8 (≈ 13.7 µM) | 64 (≈ 109 µM) | 1 (≈ 1.71 µM) | > 256 | 4 (≈ 6.84 µM) | > 256 | > 256 | 0.5 (≈ 0.855 µM) | 8 (≈ 13.7 µM) | 0.06 (≈ 0.103 µM) | > 256 | 1 (≈ 1.71 µM) | 0.5 (≈ 0.855 µM) | 1 (≈ 1.71 µM) | 0.5 (≈ 0.855 µM) | 128 (≈ 219 µM) | 128 (≈ 219 µM) | 0.5 (≈ 0.855 µM) | CC(=O)OCC1=C(C(=O)OC(c2ccccc2)c2ccccc2)N2C(=O)[C@@H](Nc3nc4cc(CO)ccc4[nH]3)C2SC1 (stereo partly specified) |
| 1 (≈ 1.6 µM) | 8 (≈ 12.8 µM) | 0.5 (≈ 0.798 µM) | ≥ 128 | 4 (≈ 6.38 µM) | ≥ 128 | ≥ 128 | 0.5 (≈ 0.798 µM) | 4 (≈ 6.38 µM) | < 0.03 | ≥ 128 | 1 (≈ 1.6 µM) | 0.5 (≈ 0.798 µM) | 2 (≈ 3.19 µM) | 1 (≈ 1.6 µM) | ≥ 128 | ≥ 128 | 1 (≈ 1.6 µM) | Cc1nnc(SCC2=C(C(=O)OC(c3ccccc3)c3ccccc3)N3C(=O)[C@@H](Nc4nc5ccccc5[nH]4)C3SC2)s1 (stereo partly specified) |
| 4 (≈ 6.85 µM) | 32 (≈ 54.8 µM) | 0.5 (≈ 0.857 µM) | > 256 | 2 (≈ 3.43 µM) | 256 (≈ 439 µM) | 64 (≈ 110 µM) | 0.12 (≈ 0.206 µM) | 32 (≈ 54.8 µM) | 0.06 (≈ 0.103 µM) | > 256 | 1 (≈ 1.71 µM) | 0.12 (≈ 0.206 µM) | 0.25 (≈ 0.428 µM) | 0.12 (≈ 0.206 µM) | 32 (≈ 54.8 µM) | 64 (≈ 110 µM) | 0.12 (≈ 0.206 µM) | CC(=O)OCC1=C(C(=O)OC(c2ccccc2)c2ccccc2)N2C(=O)[C@@H](Nc3nc4cc(CN)ccc4[nH]3)C2SC1 (stereo partly specified) |
| 2 (≈ 3.21 µM) | 128 (≈ 206 µM) | 1 (≈ 1.61 µM) | > 256 | 32 (≈ 51.4 µM) | > 256 | > 256 | 32 (≈ 51.4 µM) | 128 (≈ 206 µM) | 0.12 (≈ 0.193 µM) | > 256 | 32 (≈ 51.4 µM) | 32 (≈ 51.4 µM) | 64 (≈ 103 µM) | 32 (≈ 51.4 µM) | > 256 | > 256 | 32 (≈ 51.4 µM) | CC(=O)OCC1=C(C(=O)OC(c2ccccc2)c2ccccc2)N2C(=O)[C@@H](Nc3nc4cc(C(F)(F)F)ccc4[nH]3)C2SC1 (stereo partly specified) |

Reference: ChEMBL document CHEMBL1125626, “Synthesis and structure-activity relationship of new cephalosporins with amino heterocycles at C-7. Dependence of the antibacterial spectrum and beta-lactamase stability on the pKa of the C-7 heterocycle” (1991)
